What is called IC50 is the point on the concentration scale where inhibition reaches its midpoint.

Molecules are shown by their SMILES.

The test system of one data set is L02. As to the kind of experiment: Cytotoxicity against human L02 cells assessed as reduction in cell viability after 72 hrs by MTT assay. In kind it is cell-based. Conditions: L02, 72 h. Summed up:
(§1)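 MTT assay. Cells were seeded and grown 24 h at 37 °C in 5% CO2, then exposed to compound or left untreated for 72 h. MTT (5 mg/mL stock) was added for 4 h and the formazan dissolved in DMSO. OD was read at 570 nm. IC50 is the concentration giving 50% growth inhibition, reported as mean ± SD of three independent experiments. Vehicle reference was 0.1% DMSO.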
On the technique in general: Tetrazolium dyes change colour on reduction, which living cells bring about.

The nature of data set [1]: Selectivity index, ratio of IC50 for human L02 cells to IC50 for human HepG2 cells. In kind it is toxicity. The note with it: L02 cells and HepG2 cells, read-out: Ratio IC50. A digest of the protocol: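 MTT assay: cells grown 24 h at 37 °C, 5% CO2, then exposed 72 h; MTT (5 mg/mL) added for 4 h, formazan dissolved in DMSO, OD read at 570 nm. Vehicle 0.1% DMSO. Three independent experiments.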

A further data set deals with PC-3. The data set can be described thus: Antiproliferative activity against human PC3 cells after 72 hrs by MTT assay. Format: functional, cell-based. Conditions: PC-3, 72 h. Summed up:
as §1

The subject of another data set is HepG2. The data set can be described thus: Antiproliferative activity against human HepG2 cells after 72 hrs by MTT assay. In kind it is functional, cell-based. Conditions: HepG2, 72 h. Summed up: as §1
The subject of a further data set is HT-29. As to the kind of experiment: Antiproliferative activity against human HT-29 cells after 72 hrs by MTT assay. Format: functional, cell-based. Conditions: HT-29, 72 h. A digest of the protocol: as §1
Data set [2] in a line: Drug metabolism in human HepG2 cells assessed as NO release by measuring nitrite formation at 100 uM after 1 hr by Griess assay. In kind it is ADME, cell-based. The note with it: hepg2, 1 h. Summed up:
(§2)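 HepG-2 or L-02 cells were exposed to 100 µM of each compound for 60 min and then harvested. Lysates were mixed with Griess reagent for 10 min at 37 °C and absorbance was read at 550 nm. NO release is expressed as nitrite, reported as mean ± SD of three independent experiments.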

A short description of data set [3]: Drug metabolism in human L02 cells assessed as NO release by measuring nitrite formation at 100 uM after 1 hr by Griess assay. Format: ADME, cell-based. The note with it: l02, 1 h. A digest of the protocol:
as §2
(Griess reagent forms a coloured azo dye with nitrite.)

Take `C[C@H]1CCC/C=C/[C@@H]2C[C@H](OC(=O)c3ccccc3C(=O)OCCOc3no[n+]([O-])c3S(=O)(=O)c3ccccc3)C[C@H]2[C@H](OC(=O)c2ccccc2C(=O)OCCOc2no[n+]([O-])c2S(=O)(=O)c2ccccc2)/C=C/C(=O)O1`: the IC50 was found to be 6200 nM with L02, 130 nM in the data set on PC-3, 550 nM in the data set on HepG2 and 230 nM in the data set with HT-29. Further, the selectivity ratio in data set [1] was determined as 11. For the same compound, the Drug metabolism in data set [2] came to 89.3 µM; in data set [3] it was 20.6 µM.
Take `C[C@H]1CCC/C=C/[C@@H]2C[C@H](OC(=O)CCCC(=O)OCCOc3no[n+]([O-])c3S(=O)(=O)c3ccccc3)C[C@H]2[C@H](O)/C=C/C(=O)O1`: the 50% inhibitory concentration (IC50) in the data set on L02 worked out at 5100 nM; in the data set with PC-3, 59 nM; in the data set on HepG2, 820 nM; with HT-29 it was 180 nM. Further, in data set [1], the selectivity ratio amounted to 6. Further, the Drug metabolism in data set [2] turned out to be 65.2 µM; in data set [3] it was 14.6 µM.
As to `C[C@H]1CCC/C=C/[C@@H]2C[C@H](O)C[C@H]2[C@H](OC(=O)CCCC(=O)OCCOc2no[n+]([O-])c2S(=O)(=O)c2ccccc2)/C=C/C(=O)O1`, the IC50 turned out to be 5100 nM in the data set with L02, 46 nM in the data set on PC-3, 410 nM in the data set with HepG2 and 280 nM in the data set with HT-29. For the same compound, in data set [1], the selectivity ratio is 12. Besides, the Drug metabolism was 68.5 µM in data set [2] and 13.9 µM in data set [3].
Regarding `C[C@H]1CCC/C=C/[C@@H]2C[C@H](OC(=O)CCCC(=O)OCCCOc3no[n+]([O-])c3S(=O)(=O)c3ccccc3)C[C@H]2[C@H](OC(=O)CCCC(=O)OCCCOc2no[n+]([O-])c2S(=O)(=O)c2ccccc2)/C=C/C(=O)O1`, the IC50 was 5100 nM with L02, 83 nM with PC-3, 380 nM in the data set with HepG2 and 620 nM in the data set on HT-29. In addition, the selectivity ratio in data set [1] amounted to 13. For the same compound, the Drug metabolism in data set [2] worked out at 92.3 µM; in data set [3], 23.4 µM.
For the compound `C[C@H]1CCC/C=C/[C@@H]2C[C@H](OC(=O)CCC(=O)OCCOc3no[n+]([O-])c3S(=O)(=O)c3ccccc3)C[C@H]2[C@H](OC(=O)CCC(=O)OCCOc2no[n+]([O-])c2S(=O)(=O)c2ccccc2)/C=C/C(=O)O1`, the IC50 in the data set with L02 amounted to 5900 nM; in the data set with PC-3, 56 nM; in the data set on HepG2 it was 510 nM; in the data set with HT-29 it was 220 nM. The selectivity ratio in data set [1] came to 12. Besides, the Drug metabolism in data set [2] worked out at 98.4 µM; in data set [3], 19.5 µM.
